Measurements taken from ChEMBL document CHEMBL1811868, “Structure-activity relationship of 2-hydroxy-2-aryl-2,3-dihydro-imidazo[1,2-a]pyrimidinium salts and 2N-substituted 4(5)-aryl-2-amino-1H-imidazoles as inhibitors of biofilm formation by Salmonella Typhimurium and Pseudomonas aeruginosa” (Bioorg Med Chem, 2011).
pIC50: −log10 of the molar value. Calls of active or inactive are those of the source. Unless noted, the rule behind the calls is not given here.

Experiments:
Pseudomonas aeruginosa [1] = test: Antimicrobial activity against Pseudomonas aeruginosa PA14 assessed as inhibition of biofilm formation at 25 to 50 uM after 24 hrs by spectrophotometry; format: functional
In short: (§1)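 Static peg-lid biofilm prevention assay. Twofold serial dilutions in TSB diluted 1/20, 2–3 repeats per compound. Overnight S. Typhimurium ATCC14028 (LB-grown) or P. aeruginosa PA14 (TSB-grown) cultures were diluted 1:100, giving ~10^6 cells/well, then incubated 24 h at 25 °C without shaking. Pegs were PBS-washed, stained 30 min with 0.1% crystal violet, extracted with 30% acetic acid and read at OD570. IC50 was fitted from the concentration gradient.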

Pseudomonas aeruginosa [2] = test: Antimicrobial activity against Pseudomonas aeruginosa PA14 assessed as inhibition of biofilm formation after 24 hrs by spectrophotometry; format: functional, organism-based; settings: PA14, 24 h; in short: as §1
Salmonella typhimurium [3] = test: Antimicrobial activity against Salmonella Typhimurium ATCC 14028 assessed as inhibition of biofilm formation after 24 hrs by spectrophotometry; format: functional, organism-based, Salmonella enterica subsp. enterica serovar Typhimurium; settings: Salmonella enterica, ATCC 14028, 24 h; in short: as §1
Pseudomonas aeruginosa [4] = test: Antimicrobial activity against Pseudomonas aeruginosa PA14 assessed as inhibition of planktonic cell growth at IC50 after 24 hrs by […]; format: functional, organism-based
In short: (§2)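 Planktonic growth was followed by Bioscreen growth curves, not by crystal violet. Overnight cultures were diluted 1:200 in TSB 1/20 and received compound serially diluted in DMSO or EtOH, in triplicate, with solvent controls. Plates were shaken at 25 °C for at least 24 h, reading A600 every 15 min.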

Salmonella typhimurium [5] = test: Antimicrobial activity against Salmonella Typhimurium ATCC 14028 assessed as inhibition of planktonic cell growth at IC50 after 24 hrs by […]; format: functional, organism-based; settings: Salmonella enterica subsp. enterica serovar Typhimurium; in short: as §2
Pseudomonas aeruginosa [6] = test: Antimicrobial activity against Pseudomonas aeruginosa PA14 assessed as inhibition of planktonic cell growth at 20 uM after 24 hrs by […]; format: functional, organism-based; in short: as §2
Salmonella typhimurium [7] = test: Antimicrobial activity against Salmonella Typhimurium ATCC 14028 assessed as inhibition of planktonic cell growth at 20 uM after 24 hrs by […]; format: functional, organism-based; settings: Salmonella enterica subsp. enterica serovar Typhimurium; in short: as §2
Salmonella typhimurium [8] = test: Antimicrobial activity against Salmonella Typhimurium ATCC 14028 assessed as inhibition of planktonic cell growth at 150 uM after 24 hrs by […]; format: functional, organism-based; settings: Salmonella enterica subsp. enterica serovar Typhimurium; in short: as §2
Pseudomonas aeruginosa [9] = test: Antimicrobial activity against Pseudomonas aeruginosa PA14 assessed as inhibition of planktonic cell growth at 80 uM after 24 hrs by […]; format: functional, organism-based; in short: as §2
Pseudomonas aeruginosa [10] = test: Antimicrobial activity against Pseudomonas aeruginosa PA14 assessed as inhibition of planktonic cell growth at 10 uM after 24 hrs by […]; format: functional, organism-based; in short: as §2
Pseudomonas aeruginosa [11] = test: Antimicrobial activity against Pseudomonas aeruginosa PA14 assessed as inhibition of planktonic cell growth at 40 uM after 24 hrs by […]; format: functional, organism-based; in short: as §2
Salmonella typhimurium [12] = test: Antimicrobial activity against Salmonella Typhimurium ATCC 14028 assessed as inhibition of planktonic cell growth at 200 uM after 24 hrs by […]; format: functional, organism-based; settings: Salmonella enterica subsp. enterica serovar Typhimurium; in short: as §2
Salmonella typhimurium [13] = test: Antimicrobial activity against Salmonella Typhimurium ATCC 14028 assessed as inhibition of planktonic cell growth at 40 uM after 24 hrs by […]; format: functional, organism-based; settings: Salmonella enterica subsp. enterica serovar Typhimurium; in short: as §2
Pseudomonas aeruginosa [14] = test: Antimicrobial activity against Pseudomonas aeruginosa PA14 assessed as inhibition of planktonic cell growth at 100 uM after 24 hrs by […]; format: functional, organism-based; in short: as §2

pIC50 (Pseudomonas aeruginosa [2])	pIC50 (Salmonella typhimurium [3])	SMILES	growth inhibition (GI) (Pseudomonas aeruginosa [1]) [%]	growth inhibition (GI) (Pseudomonas aeruginosa [4])	growth inhibition (GI) (Salmonella typhimurium [5])	growth inhibition (GI) (Salmonella typhimurium [13])	further results
< 3.10	4.09	CCCCCCCCCCCCCN1c2nccc[n+]2C[C@@]1(O)c1ccccc1.[Br-]	> 25				
< 3.10	4.21	CCCCCCCCCCCN1c2nccc[n+]2C[C@@]1(O)c1ccc(Cl)cc1.[Br-]	> 25				
5.14	4.92	Brc1ccc(-c2cnc(NC3CCCC3)[nH]2)cc1		inactive	inactive		growth inhibition (GI) (Pseudomonas aeruginosa [6]): inactive; growth inhibition (GI) (Salmonella typhimurium [7]): inactive
5.01	5.15	CCCCNc1ncc(-c2ccc(Br)cc2)[nH]1		inactive	inactive		growth inhibition (GI) (Pseudomonas aeruginosa [6]): inactive; growth inhibition (GI) (Salmonella typhimurium [7]): inactive
< 3.10	4.56	CCCCCCCCCCCCN1c2nccc[n+]2C[C@@]1(O)c1ccccc1.[Br-]	> 25		Active	Active	
4.99	5.51	CCCCCNc1ncc(-c2ccc(Br)cc2)[nH]1		inactive	inactive	Active	growth inhibition (GI) (Pseudomonas aeruginosa [6]): inactive; growth inhibition (GI) (Salmonella typhimurium [7]): Active

Second part, the molecule before the results:

SMILES	pIC50 (Pseudomonas aeruginosa [2])	pIC50 (Salmonella typhimurium [3])	growth inhibition (GI) (Pseudomonas aeruginosa [1]) [%]	growth inhibition (GI) (Pseudomonas aeruginosa [4])	growth inhibition (GI) (Salmonella typhimurium [5])	growth inhibition (GI) (Salmonella typhimurium [13])	further results
CCCCCCCCCCCCCCN1c2nccc[n+]2C[C@@]1(O)c1ccccc1.[Br-]	< 3.10	3.75	> 25				
Nc1ncc(-c2ccccc2)[nH]1				inactive	inactive		growth inhibition (GI) (Salmonella typhimurium [8]): inactive; growth inhibition (GI) (Pseudomonas aeruginosa [9]): inactive
Nc1ncc(-c2ccc(Br)cc2)[nH]1				inactive			growth inhibition (GI) (Pseudomonas aeruginosa [10]): inactive; growth inhibition (GI) (Pseudomonas aeruginosa [11]): Active
Nc1ncc(-c2ccc(F)cc2)[nH]1				inactive	inactive		growth inhibition (GI) (Salmonella typhimurium [12]): inactive; growth inhibition (GI) (Pseudomonas aeruginosa [11]): inactive
CCCCCCCCCCCN1c2nccc[n+]2C[C@@]1(O)c1ccccc1.[Br-]	< 3.10	4.61	> 25		Active	Active	
Nc1ncc(-c2ccc([N+](=O)[O-])cc2)[nH]1				inactive	inactive	Active	growth inhibition (GI) (Pseudomonas aeruginosa [14]): Active; growth inhibition (GI) (Pseudomonas aeruginosa [11]): inactive
